# TNF death inh: inhibitors of TNF-alpha induced necroptosis in Jurkat FADD-/- cells. Jurkat FADD-/- TNF necroptosis rescue, ATP luminescence, 24 h; 0 = TNF only, 100 = no-TNF cells. activation (protection from cell death), % at 10 µM. 220,000 compounds, 0.068% hits. AID 463075;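 active = activation, meaning protection from cell death, of at least 50% relative to plate controls; inactive = activation below 50%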;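 note: necroptosis triggered by 40 ng/mL TNF-alpha added together with compound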
# MDM2 E3 inh: Mdm2 E3 ligase (human) inhibition | signal enhancement, % at 5 µM | cell-based MDM2 ubiquitination luciferase reporter, 2 h; 0 = plate control, 100 = twice control, blank-subtracted | 210,000 compounds, 0.11% hits | Q00987;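 active = signal enhancement of 30% or more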;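 note: luminescence tracks abundance of the self-degrading MDM2-luciferase fusion protein; higher signal means inhibition of MDM2 E3 ligase activity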
# Target sequence (Q00987 whole entry, looked up, the tested form may be a part): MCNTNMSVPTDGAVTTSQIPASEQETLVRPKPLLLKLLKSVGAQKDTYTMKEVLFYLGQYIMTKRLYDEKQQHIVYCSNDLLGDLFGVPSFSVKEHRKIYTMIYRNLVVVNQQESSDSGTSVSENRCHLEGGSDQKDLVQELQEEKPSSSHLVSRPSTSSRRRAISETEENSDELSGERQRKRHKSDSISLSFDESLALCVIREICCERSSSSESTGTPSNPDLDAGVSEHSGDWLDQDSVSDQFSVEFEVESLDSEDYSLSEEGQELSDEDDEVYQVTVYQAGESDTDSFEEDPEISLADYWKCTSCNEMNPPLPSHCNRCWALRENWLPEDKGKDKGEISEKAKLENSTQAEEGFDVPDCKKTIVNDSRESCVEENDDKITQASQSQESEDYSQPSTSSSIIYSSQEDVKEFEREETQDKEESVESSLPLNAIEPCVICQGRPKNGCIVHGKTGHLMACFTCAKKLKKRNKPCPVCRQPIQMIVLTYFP
#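 Assay system: stable mammalian line carrying autodegrading MDM2–luciferase fusion reporter; Input: 2000 cells in each well; Compound dosing: single-point 5 µM; Schedule: 2 h compound exposure at 37 °C; Signal: SteadyLite luciferase luminescence after 15 min room-temperature reagent incubation; Evaluation: % luminescence enhancement versus blank-corrected plate control mean; Benchmarks: plate controls and plate blanks.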
# Autophagy HCS: autophagy modulation, high-content screen | calls only at 10 µM (by protocol) | 190,000 compounds, 0.98% hits | AID 463193 | MEF GFP-LC3 puncta imaging; test concentration mostly 10 µM;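 active = percentage of spot-positive cells more than 3 SD above its plate mean, without a fluorescence outlier flag or 80% toxicity; inconclusive = no clear call, values can overlap the other calls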;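 note: spot-positive cell cutoff set from DMSO-treated cells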
# zVAD death inh: L929 zVAD cell death inhibition; L929 zVAD necroptosis rescue, ATP luminescence, 24 h; with zVAD 60 µM; viability rescue, % at 10 µM; 220,000 compounds, 0.38% hits;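 active = activation, scaled between plate controls, above about 75%, limit read from the data; inactive = activation under that limit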;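 note: 0% = zVAD with DMSO and 100% = DMSO alone without zVAD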
# Dynein cargo inh: dynein cargo transport inhibition | 3617.4 mouse cells, GR-EGFP nuclear translocation imaging; test concentration mostly 20 µM; stimulated with dexamethasone, 1 µM; hits give low values | 220,000 compounds, 0.47% hits | z-score, hits read low | AID 1381;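 active = plate z-score of nuclear minus cytoplasmic receptor signal below a set negative limit, without overly bright fluorescence or cell loss, cut at about -3.5 in these data, passing the limit was not always enough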;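 note: z-score of nuclear minus cytoplasmic ring GR-EGFP intensity difference per well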
#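 Medium: Induction medium lacking tetracycline, stripped serum | Probe or stimulus: 1.0 µM final dexamethasone stimulus | Schedule: 48 h induction, then 1 h compound, then 30 min agonist, 37 °C | Signal: Automated 10x imaging of fixed Hoechst-stained cells | Evaluation: Per-cell GR-EGFP intensity, nucleus versus surrounding cytoplasmic ring, well-averaged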
# Dynein inh conf: dynein cargo transport inhibition, confirmation | shares compounds with Dynein cargo inh | 3617.4 GR-EGFP nuclear translocation imaging, dexamethasone-induced | calls only at 20 µM | 1,000 compounds, 69% hits | AID 463116;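 active = inhibition of receptor movement into the nucleus at or above a set limit in both runs, with normal cell brightness and cell count; inconclusive = limit reached in only one run, brightness and count normal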;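 note: dexamethasone at 1 µM final in well for 30 min; nuclear minus cytoplasmic GR-EGFP mean intensity difference in channel 2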
# Numbers without * were called inactive; i = inactive; ? = inconclusive; . = no result given; + = active, no number. Most compounds without a hit are left out; they make up all but 1.8% or so of the library.
SMILES,TNF death inh,MDM2 E3 inh,Autophagy HCS,zVAD death inh,Dynein cargo inh,Dynein inh conf
CCn1c(O)c(/C=N/N=C2CCCC2)c2ccc(C3=NNC(=O)CC3)cc21,-3.9,-10.5,i,0.4,-0.612,.
CCC(CC)NC(=O)CCc1nc2ccccc2c(=O)[nH]1,-0.1,.,i,-1.0,1.97,.
COc1cc(-c2[nH]nc3c2C(c2ccco2)C(C#N)=C(N)O3)cc(OC)c1OC (stereo unspecified),1.3,10.3,i,0.9,0.989,.
COc1ccc(C2=C(c3ccc([N+](=O)[O-])cc3)C(=O)OC2)cc1,0.0,-5.2,i,0.5,-0.205,.
COC(=O)c1cc(=O)n(Cc2ccc(OC)c(OC)c2)c(=Nc2ccc(F)cc2)s1,-7.2,-11.4,i,-1.1,-4.35*,+
CCC(=O)OCCNc1cc(Sc2nccn2C)c2nonc2c1[N+](=O)[O-],-15.4,-14.6,i,-1.1,-4.78*,?
COc1ccc(OC)c(NC(=O)c2nnn(CCc3ccccc3)c2N)c1,2.9,-13.1,i,3.0,-1,.
O=C(N=C1N=C2C=CC=CN2Cc2ccccc21)c1ccc(S(=O)(=O)N2CCOCC2)cc1,1.5,-5.2,i,5.2,0.314,.
O=C(/C=C/c1ccccn1)c1cc(Br)ccc1O,-18.6,-9.2,.,-0.4,-4.82*,+
O=C(CCN1C(=O)/C(=C/C=C/c2ccccc2)SC1=S)Nc1ccccn1,0.4,0.3,i,-0.9,-0.839,.
COC/C=C/C1=CC2=CC(=O)C(C)(OC(=O)c3cnc4ccccc4n3)C(=O)C2=CN1Cc1ccccc1 (stereo unspecified),-8.5,-42.4,.,6.1,-2.65,.
CCOC(=O)/C=C/C(=O)Nc1cccc([N+](=O)[O-])c1,-5.1,-4.5,i,-0.3,-1.69,.
CCOC(=O)C1=C(CSc2nc(-c3ccncc3)ccc2C#N)OC(N)=C(C#N)C1c1ccc(OC)cc1 (stereo unspecified),-4.0,-6.0,i,0.1,-5.83,i
Cc1cc(C(=O)CCl)c(C)n1-c1ccon1,-8.7,-7.0,i,-0.7,-5.55*,+
COC(=O)c1scc(C)c1NC(=O)/C=C/C(=O)O,-9.3,-12.1,.,0.5,-3.76*,i
CC1CCN(C(=O)c2ccc3c(Cl)c4c(nc3c2)CCCC4)CC1,-0.3,-21.4,i,-0.7,-6.05*,+
COc1cc2c(cc1OC)CN(C1CC(=O)N(c3c(C)cccc3C)C1=O)CC2 (stereo unspecified),1.5,-9.4,i,2.4,-0.319,.
COCCNC(=O)/C(C#N)=C/C=C/c1ccccc1[N+](=O)[O-],7.3,2.2,i,71.3,-3.52*,+
CCC(=O)OCCNc1cc(SCCC(=O)OC)c2nonc2c1[N+](=O)[O-],-0.7,.,i,0.6,-5.62*,+
COc1cccc(NC(C)C(=O)Nc2cc([N+](=O)[O-])ccc2Cl)c1 (stereo unspecified),1.0,-14.4,i,0.7,0.453,.
Nc1[nH]n(-c2ccccc2)c(=O)c1N=Nc1ccc2ncsc2c1,-0.8,-16.0,.,1.5,-0.55,.
COc1ccccc1NS(=O)(=O)c1ccc(O)c(NC(=S)NCC2CCCO2)c1 (stereo unspecified),-0.1,10.4,.,0.0,-0.0468,.
C=C1C(=O)[C@@]23[C@H](O)C[C@@H]4C(C)(C)CC[C@H](O)[C@]4(C)[C@@H]2C[C@H](O)[C@@H]1[C@H]3O,-23.3,.,i,1.4,-5.11*,+
CN1C/C(=C\c2ccc(N3CCOCC3)cc2)C(=O)/C(=C/c2ccc(N3CCOCC3)cc2)C1,-5.4,9.9,i,-0.3,-3.41,.
CCN(CC)CCCNC(=O)c1ccc2c(Cl)c3c(nc2c1)CCCC3,-3.2,-24.8,i,-0.9,-3.91*,+
SMILES,TNF death inh,MDM2 E3 inh,Autophagy HCS,zVAD death inh,Dynein cargo inh,Dynein inh conf
Cc1ccnc(SCc2cc(=O)c(OC(=O)c3cc([N+](=O)[O-])ccc3Cl)co2)n1,-4.2,-12.4,i,-0.2,-4.68*,+
O=C(/C=C/c1ccco1)NC(=S)Nc1ccccc1N1CCCC1,0.0,-10.6,i,0.4,0.455,.
CC(=O)OCCCNc1cc(Sc2ccc(Cl)cc2)c2nonc2c1[N+](=O)[O-],3.5,-13.4,i,0.5,-4.8*,+
N#CCCS(=O)(=O)c1nnnn1-c1ccccc1,-10.9,.,i,-0.5,-5.03*,?
O=C(COC(=O)c1cccc(S(=O)(=O)N2CCCC2)c1)NCc1ccccc1,0.7,-14.1,i,0.3,-0.19,.
CCCCNC1C(CC)C(CCC)C(C#N)(C#N)C1(C#N)C#N (stereo unspecified),-12.6,11.4,i,-0.4,-3.63*,+
Cc1ccccc1OCC(=O)N(CC(C)C)c1c(N)n(CC(C)C)c(=O)[nH]c1=O,-0.2,-18.6,.,-0.5,0.355,.
O=[N+]([O-])c1ccccc1Nc1c2ccccc2nc2ccccc12,-1.8,-9.0,i,-0.2,1.25,.
S=C(Nc1ccccc1Cl)NC1CCN(Cc2ccccc2)CC1,1.9,-8.8,i,0.2,0.24,.
C=CCSc1nc2ccccc2n1C(=O)/C=C/c1cc(OC)c(OC)c(OC)c1,33.5,53.6*,i,-0.5,-6*,+
Cc1ccc2nc(/C(C#N)=C\c3ccc(N4CCOCC4)o3)[nH]c2c1,-1.5,-24.1,?,0.0,-6.65,+
Cc1ccc(-c2nnc(Sc3nc4ccccc4o3)c3ccccc23)cc1,-18.8,-1.0,i,1.9,-4.14*,+
Cc1ccccc1OCC(O)Cn1c(=N)n(Cc2ccccc2)c2ccccc21 (stereo unspecified),-26.6,-13.1,.,1.4,0.533,.
CC(=O)c1cccc(NC(=O)COC(=O)c2ccc(S(C)(=O)=O)c([N+](=O)[O-])c2)c1,0.4,-14.2,i,1.6,0.304,.
Cn1c(NC(=O)C2CCCC2)cc(=O)n(C)c1=O,-0.3,1.6,.,0.3,-0.154,.
CCCN(C(=O)c1cc2c(s1)CCC2)c1c(N)n(Cc2ccccc2)c(=O)[nH]c1=O,1.7,-9.0,.,-0.1,0.111,.
N#CCCN(C(=O)CCl)c1cccc(Cl)c1,11.5,-18.2,i,56.7,-3.81*,+
CN(C)CCCN(C(=O)CCOc1ccccc1)c1nc2c(F)cccc2s1,-13.7,-13.8,i,-1.2,-7.86*,+
CC(C)(c1ccccc1)c1ccc(OCC(O)CNC2CCN(Cc3ccccc3)CC2)cc1 (stereo unspecified),-16.3,-2.4,+,-3.7,-4.98*,i

# Assay outcomes from PubChem BioAssay.
